# INS-1E rescue – protection of INS-1E cells from cytokine death, primary screen, ATP luminescence, single point; INS-1E cytokine-induced death, 48 h; normalised: neutral wells 0, positive control 100; AID 488910, 2010; protection from cytokine-induced ATP loss, % at 10 µM; 0.1% of 20,000 active;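 active = mean replicate protection from cytokine-induced ATP loss at least 50% and at least 75% of replicates each reaching 50%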
#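 Assay system – rat INS-1E insulinoma cell line · Quantity – 8000 cells per well · Buffer or medium – RPMI without phenol red, 5% FBS · Schedule – 48 h co-treatment, 10 min post-lysis read · Technique – luminescent ATP assay (CellTiter-Glo)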
# A1 apoptosis 2 – A1 inhibitors via caspase activation, primary screen, cell-based, luminescence, HTS, two replicates; MEF A1-2A-BIM cells, caspase-Glo luminescence, 3 h; percent of clofoctol response, DMSO zero; caspase activation, % (test concentration not listed); 24,000 tested, under 10 active; in the data active = caspase activation above about 5.9%
#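 Material: A1-2A-BIM-expressing MEF cells. Buffer or medium: RPMI-1640 plus 10% FBS. Incubation: cells settled overnight, compound exposure 3 h at 37 °C, 5% CO2. Signal: Caspase-Glo 3/7 luminescence, 1 h at room temperature.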
# T cruzi intra – inhibitors of intracellular Trypanosoma cruzi, primary screen, cell-based, plate reader, single point, set 2; 4.9% of 22,000 active; activity score (inhibition), % at 5.01 µM; intracellular Trypanosoma cruzi in host cells; in the data active = activity score above about 55%;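 also: parasites and compound incubated about four days before reading; 0% = median of neutral control wells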
# An asterisk follows results filed as active; u = inconclusive; x = no result given. This is one part of a sample in which hits are shown more often than they occur.
SMILES,INS-1E rescue,A1 apoptosis 2,T cruzi intra
Cc1ccc(S(=O)(=O)N(C)C[C@H]2Oc3c(NC(=O)Nc4ccc(C(F)(F)F)cc4)cccc3C(=O)N([C@H](C)CO)C[C@H]2C)cc1,-36,x,38
C[C@@H]1CN([C@H](C)CO)C(=O)c2cc(NC(=O)Nc3ccc(C(F)(F)F)cc3)ccc2O[C@@H]1CN(C)Cc1ccccc1,-31,-1,14
C#Cc1ccc(OC)c(OC)c1,x,1,x
C[C@@H]1CCCCO[C@H](CN(C)C(=O)Nc2ccc(C(F)(F)F)cc2)[C@@H](C)CN([C@@H](C)CO)C(=O)c2cc(NC(=O)Nc3ccc(C(F)(F)F)cc3)ccc2O1,x,0,x
O=C(NO)c1ccc(C(=O)N/N=C/c2cccc(Br)c2)cc1,-7,x,-7
Cc1ccc(S(=O)(=O)N(C)C[C@H]2Oc3ccc(NS(=O)(=O)c4ccccc4)cc3CC(=O)N([C@H](C)CO)C[C@H]2C)cc1,1,-1,67*
C[C@H](CO)N1C[C@H](C)[C@H](CN(C)Cc2ccc(Oc3ccccc3)cc2)Oc2c(NC(=O)Nc3ccc(F)cc3)cccc2C1=O,-9,-1,-13
O=C(N/N=C/c1ccc2ccccc2c1)c1ccccn1,1,-9,-7
COc1ccc(NC(=O)Nc2ccc3c(c2)CC(=O)N([C@H](C)CO)C[C@H](C)[C@H](CN(C)Cc2ccc(C(=O)Nc4ccccc4N)cc2)O3)cc1,45,x,u
C[C@H](CO)N1C[C@H](C)[C@H](CN(C)C(=O)NC2CCCCC2)Oc2ncc(C#Cc3ccc(F)cc3)cc2C1=O,-19,2,34
C[C@@H]1CN([C@@H](C)CO)C(=O)Cc2cc(NS(=O)(=O)c3ccc(Cl)cc3)ccc2O[C@@H]1CN(C)S(=O)(=O)c1ccc(Cl)cc1,-5,x,67*
C[C@H](CO)N1C[C@H](C)[C@H](CN(C)CC2CCCCC2)Oc2ccc(NC(=O)Nc3ccc(C(F)(F)F)cc3)cc2C1=O,-45,-1,62*
C[C@H](CO)N1C[C@H](C)[C@H](CN(C)CC2CCCCC2)Oc2ccc(NC(=O)Nc3ccc(C(F)(F)F)cc3)cc2CC1=O,-79,0,60*
COC(=O)CCCCCCC(=O)N/N=C/c1ccccc1,x,-1,x
Cc1ccsc1/C=N/NC(=O)CCCCCCC(=O)Nc1ccccc1O,8,1,0
C=CCNC(=O)[C@H]1[C@@H]2C(=O)O[C@@H](c3ccccc3)[C@@H](c3ccccc3)N2[C@@H](c2ccc(O)cc2)[C@]12C(=O)Nc1ccc(C#CCC(C(=O)OC)C(=O)OC)cc12,x,1,x
C[C@@H]1CN([C@H](C)CO)C(=O)Cc2cc(NC(=O)Nc3ccc(C(F)(F)F)cc3)ccc2O[C@H]1CN(C)Cc1ccc(C(F)(F)F)cc1,-1,0,81*
C[C@H]1CN([C@@H](C)CO)C(=O)c2cccc(NC(=O)Nc3ccc(C(F)(F)F)cc3)c2O[C@@H]1CN(C)Cc1ccc(Cl)c(Cl)c1,-27,0,77*
C[C@H](CO)N1C[C@H](C)[C@H](CN(C)S(=O)(=O)c2cccc(F)c2)Oc2ncc(C#Cc3ccc(F)cc3)cc2C1=O,-15,x,64*
C[C@H](CO)N1C[C@H](C)[C@H](CN(C)Cc2ccccc2)Oc2ccc(NC(=O)Cc3cn(C)c4ccccc34)cc2CC1=O,1,-1,7
C[C@H]1CN([C@@H](C)CO)C(=O)Cc2cc(NS(=O)(=O)c3ccccc3)ccc2O[C@@H]1CN(C)Cc1ccc(Cl)c(Cl)c1,-9,-1,65*
C=CCN1C(=S)N[C@@H]2c3ccccc3O[C@@]1(C)[C@@H]2CO,x,1,x
C[C@H](CO)N1C[C@H](C)[C@H](CN(C)S(=O)(=O)c2cccc(F)c2)Oc2ncc(Br)cc2C1=O,x,x,20
C=CCNC(=O)[C@H]1[C@@H]2C(=O)O[C@@H](c3ccccc3)[C@@H](c3ccccc3)N2[C@@H](c2ccccc2OCCO)[C@]12C(=O)N(C(=O)OCCOC)c1ccc(C#CCC(C(=O)OC)C(=O)OC)cc12,x,0,x
C[C@H]1CN([C@@H](C)CO)C(=O)c2cccc(NC(=O)c3nc4ccccc4s3)c2O[C@@H]1CN(C)S(=O)(=O)c1ccc(F)cc1,-20,0,67*
SMILES,INS-1E rescue,A1 apoptosis 2,T cruzi intra
Cc1ccc(S(=O)(=O)N(C)C[C@@H]2Oc3ccc(NC(=O)c4ccncc4)cc3C(=O)N([C@H](C)CO)C[C@H]2C)cc1,2,x,-14
C[C@H](CO)N1C[C@H](C)[C@@H](CN(C)Cc2ccccc2)Oc2ccc(NC(=O)Nc3cccc4ccccc34)cc2CC1=O,x,0,x
C[C@H](CO)N1C[C@H](C)[C@H](CN(C)CC2CC2)Oc2c(NC(=O)c3nc4ccccc4s3)cccc2C1=O,-8,1,-2
O=C(CCCCCC(=O)N/N=C/c1cccs1)NO,x,1,x
COc1ccc([C@H]2C[C@H]3C(I)=CC2C(=O)[C@]32CO2)cc1OC,x,0,x
C[C@@H]1CN([C@@H](C)CO)C(=O)c2cccc(NC(=O)c3nc4ccccc4s3)c2O[C@H]1CN(C)Cc1ccc2c(c1)OCO2,-25,-1,61*
C[C@@H]1CN([C@@H](C)CO)C(=O)Cc2cc(NC(=O)CCC(F)(F)F)ccc2O[C@@H]1CN(C)Cc1ccc(C(=O)Nc2ccccc2N)cc1,-7,x,68*
O=C(NCc1nc2ccccc2[nH]1)C1=C[C@@H](c2coc3ccccc3c2=O)C[C@@H](OCc2ccc(CO)cc2)O1,x,-1,x
C[C@@H]1CCCCO[C@H](CN(C)Cc2ccc(Cl)c(Cl)c2)[C@H](C)CN([C@@H](C)CO)C(=O)c2cc(NC(=O)Nc3ccc4c(c3)OCO4)ccc2O1,x,-2,x
COc1ccc(S(=O)(=O)Nc2ccc3c(c2)CC(=O)N([C@H](C)CO)C[C@@H](C)[C@@H](CN(C)Cc2ccc(-c4ccccc4)cc2)O3)cc1,-16,1,72*
C[C@H]1CN([C@@H](C)CO)C(=O)Cc2cc(NC(=O)Nc3ccc(F)cc3)ccc2O[C@H]1CN(C)Cc1ccc(C(=O)Nc2ccccc2N)cc1,-6,-1,56*
COc1ccc(S(=O)(=O)N(C)C[C@@H]2Oc3ncc(-c4cc5ccccc5o4)cc3C(=O)N([C@H](C)CO)C[C@@H]2C)cc1,-15,0,47
COc1ccc(S(=O)(=O)N(C)C[C@H]2Oc3ccc(NS(=O)(=O)c4ccc(C)cc4)cc3CC(=O)N([C@H](C)CO)C[C@H]2C)cc1,7,1,64*
COC(=O)c1cn(CC(=O)Nc2ccon2)nn1,x,-1,x
C[C@@H]1CN([C@@H](C)CO)C(=O)c2cc(NC(=O)Cc3cn(C)c4ccccc34)ccc2O[C@@H]1CN(C)Cc1ccc(Cl)c(Cl)c1,-33,-1,11

# Screens as filed in PubChem.
